Assay results published in ChEMBL document CHEMBL3425447, “Discovery of Orally Available Runt-Related Transcription Factor 3 (RUNX3) Modulators for Anticancer Chemotherapy by Epigenetic Activation and Protein Stabilization” (J Med Chem, 2015).

Legend:
NCI-H23 = experiment: Growth inhibition of human NCI-H23 cells after 5 days by sulforhodamine B assay; assay type: functional; conditions: NCI-H23, 120 h
Histone deacetylase = experiment: Inhibition of HDAC in human HeLa cell nuclear extract using Fluor de Lys as substrate incubated with compound for 30 mins by microtiter-plate reading flourimeter analysis; assay type: protein assay
C2C12 = experiment: Induction of RUNX transcriptional activation in mouse C2C12-6xOSE2 cells at 1 uM after 24 hrs by luciferase reporter assay relative to FGF-2; assay type: functional
Procedure, shortened: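 C2C12-6xOSE stable cells grown in DMEM with 10% FBS at 37°C, 5% CO2. Seeded at 1 × 10^4 cells/well; next day treated with compound or FGF-2 (1 µM each). After 24 h, luciferase measured with Bright-Glo. Activity expressed as percent of the FGF-2 positive-control response.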

[1] = Growth inhibition of human HCT15 cells after 5 days by sulforhodamine B assay; assay type: functional; conditions: HCT-15, 120 h
[2] = Growth inhibition of human NUGC3 cells after 5 days by sulforhodamine B assay; assay type: functional; conditions: NUGC-3, 120 h
ACHN = experiment: Growth inhibition of human ACHN cells after 5 days by sulforhodamine B assay; assay type: functional; conditions: 120 h
MDA-MB-231 = experiment: Growth inhibition of human MDA-MB-231 cells after 5 days by sulforhodamine B assay; assay type: functional; conditions: MDA-MB-231, 120 h
[3] = Growth inhibition of human PC3 cells after 5 days by sulforhodamine B assay; assay type: functional; conditions: PC-3, 120 h
[4] = Metabolic stability in mouse liver microsomes assessed as compound remaining at 1 uM after 30 mins by LC-ESI/MS/MS analysis in absence of NADPH; assay type: ADME; conditions: read-out: Stability
Procedure, shortened: (§1)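 Compound at 1 µM incubated in triplicate with pooled mouse liver microsomes (0.5 mg/ml final) in 0.1 M potassium phosphate, pH 7.4, at 37°C, with or without 1 mM NADPH. Reactions stopped at 0 and 30 min with ice-cold acetonitrile containing internal standard. After centrifugation, supernatant analyzed by LC-ESI/MS/MS; percent remaining from analyte/IS peak-area ratios. Buspirone served as positive control.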

HEK293 [5] = experiment: Induction of myc-tagged RUNX3 acetylation in human HEK293 cells assessed as RUNX3 level at 1 uM after 24 hrs by immunoprecipitation analysis relative to TSA; assay type: functional
Procedure, shortened: (§2)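 HEK293 cells (DMEM, 10% FBS) transfected with myc-RUNX3 vector using Lipofectamine 2000. Next day treated at 1 µM for 24 h. Lysates (HEPES pH 7.5, NP-40 buffer) immunoprecipitated with anti-myc antibody and protein G beads at 4°C. Immunoprecipitates western-blotted with anti-acetylated lysine antibody; relative acetylated RUNX3 quantified.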

[6] = Metabolic stability in mouse liver microsomes assessed as compound remaining at 1 uM after 30 mins byLC-ESI/MS/MS analysis in presence of NADPH; assay type: ADME; conditions: read-out: Stability; procedure, shortened: as §1
HEK293 [7] = experiment: Induction of myc-tagged RUNX3 acetylation in human HEK293 cells assessed as acetylated RUNX3 level at 1 uM after 24 hrs by immunoprecipitation analysis relative to TSA; assay type: functional; procedure, shortened: as §2

Compound | GI50 (NCI-H23) [nM] | IC50 (Histone deacetylase) [nM] | Activity (C2C12) [%] | GI50 [1] [nM] | GI50 [2] [nM] | GI50 (ACHN) [nM] | GI50 (MDA-MB-231) [nM] | GI50 [3] [nM] | remaining at 0.5 h, 1 µM [4] [%] | fold change (FC) (HEK293 [5]) | remaining at 0.5 h, 1 µM [6] [%] | fold change (FC) (HEK293 [7])
O=C(/C=C/c1cccn(CCc2ccccn2)c1=O)NO | > 10000 | 3940 | 26.7 | > 10000 | > 10000 | > 10000 | > 10000 | > 10000 |  |  |  | 
CCc1ccc(Cn2cccc(/C=C/C(=O)NO)c2=O)cc1 | 2350 | 100 | 74.3 | 1860 | 1670 | 1540 | 3680 | 2070 |  |  |  | 
O=C(/C=C/c1cccn(CCCc2ccc(Br)cc2)c1=O)NO | 4880 | 210 | 53.8 | 7450 | 4020 | 4190 | 4380 | 3970 |  |  |  | 
CC(C)(C)c1ccc(CCn2cccc(/C=C/C(=O)NO)c2=O)cc1 | 910 | 110 | 104.7 | 710 | 470 | 700 | 840 | 500 | 103 | 1.2 | 28.3 | 0.1
O=C(/C=C/c1cccn(Cc2cccc(Br)c2)c1=O)NO | 3040 | 380 | 91.6 | 2730 | 2780 | 3030 | 3070 | 4840 |  |  |  | 
CCc1ccc(CCn2cccc(/C=C/C(=O)NO)c2=O)cc1 | 690 | 70 | 106 | 690 | 740 | 700 | 720 | 530 | 96.5 | 0.4 | 11.1 | 0.2
O=C(/C=C/c1cccn(CCc2ccncc2)c1=O)NO | > 10000 | > 10000 | 19.6 | > 10000 | > 10000 | > 10000 | > 10000 | > 10000 |  |  |  | 
COc1cccc(Cn2cccc(/C=C/C(=O)NO)c2=O)c1 | 2690 | 150 | 200 | 2600 | 1690 | 1260 | 3180 | 1820 | 98.6 | 2 | 61.5 | 17
CC(C)(C)c1ccc(Cn2cccc(/C=C/C(=O)NO)c2=O)cc1 | 2810 | 90 | 46.4 | 2400 | 1820 | 2800 | 2590 | 3040 |  |  |  | 
O=C(/C=C/c1cccn(Cc2ccncc2)c1=O)NO | 3010 | 420 | 69.1 | > 10000 | 9190 | 9490 | 4920 | 9170 |  |  |  | 
O=C(/C=C/c1cccn(CCCc2cccc(Br)c2)c1=O)NO | 1220 | 100 | 100.8 | 1160 | 1200 | 740 | 1850 | 1260 | 96.7 | 0.7 | 20.7 | 0.4
O=C(/C=C/c1cccn(CCc2cccc(Br)c2)c1=O)NO | 3300 | 160 | 74 | 7290 | 1990 | 2000 | 4900 | 3580 |  |  |  | 
O=C(/C=C/c1cccn(Cc2cccnc2)c1=O)NO | 6700 | 300 | 32.3 | 7510 | 5940 | 4160 | 10000 | 5330 |  |  |  | 
CCc1ccccc1Cn1cccc(/C=C/C(=O)NO)c1=O | 4960 | 230 | 52.3 | 3930 | 5410 | 3240 | 6950 | 5020 |  |  |  | 
O=C(/C=C/c1cccn(CCc2ccc(Br)cc2)c1=O)NO | 3040 | 360 | 53.5 | 8600 | 2830 | 2140 | 6390 | 4840 |  |  |  | 
O=C(/C=C/c1cccn(Cc2ccccn2)c1=O)NO | > 10000 | 460 | 35.6 | > 10000 | > 10000 | 6440 | > 10000 | 10200 |  |  |  | 
CCOc1cccc(CCn2cccc(/C=C/C(=O)NO)c2=O)c1 | 1810 | 120 | 76.9 | 920 | 1420 | 940 | 1740 | 1340 |  |  |  | 
CCOc1ccccc1CCn1cccc(/C=C/C(=O)NO)c1=O | 4920 | 320 | 30.9 | 6060 | 3920 | 3590 | 3890 | 4920 |  |  |  | 
O=C(/C=C/c1cccn(CCCc2cccnc2)c1=O)NO | 5210 | 570 | 30 | > 10000 | > 10000 | > 10000 | > 10000 | > 10000 |  |  |  | 
O=C(/C=C/c1cccn(Cc2ccccc2Br)c1=O)NO | 2300 | 190 | 86 | 2400 | 1660 | 1530 | 1590 | 2880 |  |  |  | 
COc1ccc(Cn2cccc(/C=C/C(=O)NO)c2=O)cc1 | 5300 | 380 | 84.6 | 4520 | 3880 | 4730 | 6260 | 4700 |  |  |  | 
CCOc1ccc(CCn2cccc(/C=C/C(=O)NO)c2=O)cc1 | 1050 | 70 | 119.5 | 1000 | 1280 | 2340 | 2050 | 140 | 105 | 0.8 | 59.6 | 0.2
COc1cccc(CCn2cccc(/C=C/C(=O)NO)c2=O)c1 | 5060 | 70 | 53.8 | > 10000 | 2910 | 2930 | 6940 | 5870 |  |  |  | 
O=C1CC2(CCCC2)CC(=O)N1CCCCN1CCN(c2ncccn2)CC1 [BUSPIRONE] |  |  |  |  |  |  |  |  | 101 |  | 0.4 | 
CCc1ccc(CCCn2cccc(/C=C/C(=O)NO)c2=O)cc1 | 2150 | 310 | 14.3 | 1060 | 1740 | 1710 | 2880 | 1850 |  |  |  | 
O=C(CCCCCCC(=O)Nc1ccccc1)NO [VORINOSTAT] |  |  | 80.2 |  |  |  |  |  |  |  |  | 
COc1ccc(CCCn2cccc(/C=C/C(=O)NO)c2=O)cc1 | 1310 | 140 | 97.6 | 900 | 970 | 980 | 1360 | 1780 |  |  |  | 
O=C(/C=C/c1cccn(Cc2ccc(Br)cc2)c1=O)NO | 3000 | 100 | 99.2 | 4310 | 2110 | 1480 | 2490 | 1880 |  |  |  | 
CC(C)(C)c1ccc(CCCn2cccc(/C=C/C(=O)NO)c2=O)cc1 | 1780 | 380 | 34.4 | 1420 | 1310 | 1830 | 2230 | 1480 |  |  |  | 
O=C(/C=C/c1cccn(CCCc2ccccc2Br)c1=O)NO | 1880 | 480 | 162.8 | 1580 | 1500 | 1920 | 2890 | 1860 |  |  | 24.2 | 
